Assay results of several laboratories.
Target: Mitogen-activated protein kinase kinase kinase 11 (MAP3K11, Homo sapiens, UniProt Q16584)

| Structure (SMILES) | effect on | mode | method | concentration | measurement | value |
| --- | --- | --- | --- | --- | --- | --- |
| CCCCC(=O)Nc1ccc(-c2ccc3ncn(CCC)c(=O)c3c2)cn1 | binding | – | competition with immobilised ligand | 0.5 µM | remaining binding | 82% |
| COc1ccc2[nH]c3c4[nH]c5ccc(OC)cc5c4c4c(c3c2c1)C(=O)NC4=O | binding | – | – | 1 µM | remaining binding | 5.6% |
| C1=C/COCc2cc(ccc2OCCN2CCCC2)Nc2nccc(n2)-c2cccc(c2)COC/1 | cell-free assay | – | – | 0.1 µM | remaining signal | 100% |
| CC(C)S(=O)(=O)c1ccc2nccc(Nc3ccc4sc(C5CCCC5)nc4c3)c2c1 | enzyme activity | inhibitor | – | 1 µM | activity vs control | 98% |
| C=CC(=O)N1CCC([C@@H]2CCNc3c(C(N)=O)c(-c4ccc(Oc5ccccc5)cc4)nn32)CC1 | enzyme activity | inhibitor | – | 1 µM | inhibition | 0% |
| CN1CCN(C(=O)c2ccc(NC(=O)Nc3ccc(N(C)c4ccnc(Nc5ccc(CS(C)(=O)=O)cc5)n4)cc3)cc2)CC1 | binding | – | – | 1 µM | remaining binding | 91% |
| C=CC(=O)N1CCC[C@@H](n2nc(-c3ccc(Oc4ccccc4)cc3)c3c(N)ncnc32)C1 | enzyme activity | inhibitor | – | 1 µM | inhibition | 0% |
| C#Cc1cc(-c2cc(Nc3nc(N[C@@H](C)c4ccc(F)cn4)ncc3Cl)n[nH]2)ccc1C=O | enzyme activity | inhibitor | – | 0.2 µM | inhibition | 72.5% |
